ChEMBL document CHEMBL5674884, “Ezh2 inhibition in Kras-driven lung cancer amplifies inflammation and associated vulnerabilities” (J Exp Med, 2018)
Calls of active or inactive are those of the source.

Key:
[1] = target: Histone-lysine N-methyltransferase EZH2 (Mus musculus) (UniProt Q61188); test: Inhibition of Ezh2 in mouse NSCLC cells at 100 nM in presence of […] by immunoblot analysis; assay type: cell-based
[2] = target: Histone-lysine N-methyltransferase EZH2 (Mus musculus) (UniProt Q61188); test: Inhibition of Ezh2 in mouse NSCLC cells infected with dox-inducible EZH2 shRNA assessed vinculin expression at 100 nM in presence of […] by immunoblot analysis; assay type: cell-based
NSCLC [3] = test: Inhibition of colony formation in mouse NSCLC cell expressing Kras G12D/+ at 100 nM; assay type: functional, cell-based
Method in brief: (§1)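 Kras G12D/+;Trp53-/- cells treated with 100 nM GSK343 or GSK669 for 5 d, with or without dox, then replated at 250 or 500 cells per well for colony formation under continued treatment. Cell numbers taken relative to controls; colony size quantified automatically. Three independent experiments.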

NSCLC [4] = test: Antiproliferative activity in mouse NSCLC cell expressing Kras G12D/+ assessed reduction in cell viability at 100 nM; assay type: functional, cell-based; method in brief: as §1
NSCLC [5] = test: Induction of cell cycle arrest in mouse NSCLC cell infected with dox-inducible EZH2 shRNA assessed as accumulation of cells at G0/G1 phase at 100 nM in presence of […] by FACS analysis; assay type: functional, cell-based
Method in brief: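 Kras G12D/+;Trp53-/- cells carrying dox-inducible EZH2 shRNA treated with or without dox and 100 nM GSK343 for 3 d. Cells then pulsed 45 min with 10 uM BrdU and stained with anti-BrdU-FITC and propidium iodide (5 ug/ml) with RNaseA, then analyzed by FACS. Three independent experiments; Student's t test.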

[6] = target: Histone-lysine N-methyltransferase EZH2 (Mus musculus) (UniProt Q61188); test: Inhibition of Ezh2 in mouse NSCLC cells expressing Kras G12D/+ assessed down-regulation of H3K27me3 level at 100 nM for 120 hrs by Immunoblot analysis; assay type: cell-based
A549 [7] = test: Reversal of GSK126 dependent antiinflammatory activity in human A549 cells assessed as decrease in Ccl2 level by qRT-PCR analysis; assay type: functional, cell-based
A549 [8] = test: Reversal of GSK126 dependent antiinflammatory activity in human A549 cells assessed as decrease in Il1ra level by qRT-PCR analysis; assay type: functional, cell-based
A549 [9] = test: Reversal of GSK126 dependent antiinflammatory activity in human A549 cells assessed as decrease in Irak1 level by qRT-PCR analysis; assay type: functional, cell-based
A549 [10] = test: Reversal of GSK126 dependent antiinflammatory activity in human A549 cells assessed as decrease in IL-6 level by qRT-PCR analysis; assay type: functional, cell-based

Chain of Histone-lysine N-methyltransferase EZH2 (Mus musculus) (Q61188 whole entry): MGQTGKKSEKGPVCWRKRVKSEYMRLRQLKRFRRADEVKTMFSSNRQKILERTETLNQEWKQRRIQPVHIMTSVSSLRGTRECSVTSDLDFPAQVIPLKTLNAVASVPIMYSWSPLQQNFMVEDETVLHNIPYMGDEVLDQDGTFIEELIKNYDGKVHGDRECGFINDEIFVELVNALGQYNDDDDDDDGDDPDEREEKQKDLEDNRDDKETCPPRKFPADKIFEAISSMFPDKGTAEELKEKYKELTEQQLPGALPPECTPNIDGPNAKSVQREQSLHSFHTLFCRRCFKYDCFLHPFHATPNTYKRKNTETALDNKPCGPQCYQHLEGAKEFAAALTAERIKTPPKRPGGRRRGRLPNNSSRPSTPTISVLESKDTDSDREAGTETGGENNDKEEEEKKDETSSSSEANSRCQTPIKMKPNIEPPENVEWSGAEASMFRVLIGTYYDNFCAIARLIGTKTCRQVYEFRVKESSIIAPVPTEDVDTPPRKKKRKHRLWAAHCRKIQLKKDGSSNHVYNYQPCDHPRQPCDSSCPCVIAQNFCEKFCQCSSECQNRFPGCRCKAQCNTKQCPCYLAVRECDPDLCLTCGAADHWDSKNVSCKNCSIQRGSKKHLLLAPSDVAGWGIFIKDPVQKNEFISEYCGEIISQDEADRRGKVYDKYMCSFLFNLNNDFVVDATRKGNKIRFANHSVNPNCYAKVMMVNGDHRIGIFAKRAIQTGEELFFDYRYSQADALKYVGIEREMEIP

CCCc1cc(C)[nH]c(=O)c1CNC(=O)c1cc(-c2ccnc(N3CCN(C)CC3)c2)cc2c1cnn2C(C)C
active: inhibition [1] | inhibition [2] | inhibition (NSCLC [3]) | Activity (NSCLC [4]) | Activity (NSCLC [5]) | inhibition [6]

CC(C)(C)c1cnc(CSc2cnc(NC(=O)C3CCNCC3)s2)o1
active: Activity (A549 [7]) | Activity (A549 [8]) | Activity (A549 [9]) | Activity (A549 [10])

CN1CC[C@H](c2c(O)cc(O)c3c(=O)cc(-c4ccccc4Cl)oc23)[C@H](O)C1
active: Activity (A549 [7]) | Activity (A549 [8]) | Activity (A549 [9]) | Activity (A549 [10])
